Holding throughout (type): functional
The test system of experiment [1] is Mus musculus. Briefly: Antipapilloma activity was measured in mice as percentage effect by ip administration at the dose of 40 mg/kg/day. Conditions: route intraperitoneal.
For experiment [2], the species on record is Mus musculus. Nature of the experiment: Hypervitaminosis A dose, a measure of toxicity, in mice was determined. In short, it runs like this:
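Mice received retinoid suspended in water with 0.1% carboxymethylcellulose and 0.01% Triton X-100. Dosing was ip daily Mon–Fri in week 1 and Mon–Thu in week 2. Symptoms were scored one day after the last injection: weight loss, skin redness/scaling, hair loss, nose/mouth mucosal changes, bone fractures. The value is the lowest daily dose at which 2 of 3 mice show one or more symptoms.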

Experiment [3] deals with Mus musculus. Nature of the experiment: Antipapilloma activity was measured in mice as percentage effect by ip administration at the dose of 20 mg/kg/day. Conditions: route intraperitoneal.
The subject of experiment [4] is Mus musculus. Briefly: Antipapilloma activity was measured in mice as percentage effect by ip administration at the dose of 80 mg/kg/day. Conditions: route intraperitoneal.
Experiment [5] deals with Mus musculus. Nature of the experiment: Antipapilloma activity was measured in mice as percentage effect by ip administration at the dose of 5 mg/kg/day. The note with it: route intraperitoneal.
In experiment [6] the test system is Mus musculus. Briefly: Antipapilloma activity was measured in mice as percentage effect by ip administration at the dose of 10 mg/kg/day. The note with it: route intraperitoneal.

For the compound `COC(=O)/C=C(C)/C=C/C(F)=C(C)/C=C/c1c(Cl)cc(OC)c(C)c1C`, in the experiment on Mus musculus [1], the Effect is -41%. The compound also returned a Dose in the experiment filed under Mus musculus [2] of 200 mg/kg.

`COC(=O)/C=C(C)/C=C/C(F)=C(C)/C=C/c1c(C)cc(OC)c(C)c1Cl`: the Effect with Mus musculus [3] is reported as -56%. In the experiment listed under Mus musculus [2], this compound gave a Dose of 50 mg/kg.

`COC(=O)/C=C(C)/C=C/C(F)=C(C)/C=C/c1c(C)cc(C)c(Cl)c1C`: the Effect in the experiment with Mus musculus [4] is on record as -48%. This compound yielded a Dose in the experiment filed under Mus musculus [2] of 200 mg/kg.

Turning to `COC(=O)/C=C(C)/C=C/C(F)=C(C)/C=C/c1c(C)cc(OC)c(C)c1C`, the Effect is listed as -79% in the experiment on Mus musculus [1], -28% in the experiment with Mus musculus [5], -35% in the experiment with Mus musculus [6] and -60% in the experiment on Mus musculus [3]. The compound further gave a Dose in the experiment listed under Mus musculus [2] of 50 mg/kg.

For `COC(=O)/C=C(C)/C=C/C(F)=C(C)/C=C/c1c(Cl)cc(OC)c(C)c1Cl`, the Effect in the experiment with Mus musculus [4] is -64%. The compound also showed a Dose in the experiment filed under Mus musculus [2] of 200 mg/kg.

As to `COC(=O)/C=C(C)/C=C/C(F)=C(C)/C=C/c1c(Cl)cc(OC)c(Cl)c1Cl`, the Effect with Mus musculus [4] is -58%. In addition, in the experiment filed under Mus musculus [2], the Dose was >200 mg/kg.

(Values after ChEMBL document CHEMBL1122138, “Fluorinated retinoic acids and their analogues. 3. Synthesis and biological activity of aromatic 6-fluoro analogues” (1982).)
